Reference: ChEMBL document CHEMBL1140344, “New 2-arylpyrazolo[4,3-c]quinoline derivatives as potent and selective human A3 adenosine receptor antagonists” (J Med Chem, 2005)

Columns and labels:
[1] = target: T1, Adenosine receptor A1 (Homo sapiens) (UniProt P30542); assay: Percent inhibition [3H]DPCPX binding to human adenosine A1 receptor expressed in CHO cells; (n=3 - 6); format: cell-based; parameters: concentration or dose not given beside the values; conditions: concentration not given here
T1 sequence (whole entry): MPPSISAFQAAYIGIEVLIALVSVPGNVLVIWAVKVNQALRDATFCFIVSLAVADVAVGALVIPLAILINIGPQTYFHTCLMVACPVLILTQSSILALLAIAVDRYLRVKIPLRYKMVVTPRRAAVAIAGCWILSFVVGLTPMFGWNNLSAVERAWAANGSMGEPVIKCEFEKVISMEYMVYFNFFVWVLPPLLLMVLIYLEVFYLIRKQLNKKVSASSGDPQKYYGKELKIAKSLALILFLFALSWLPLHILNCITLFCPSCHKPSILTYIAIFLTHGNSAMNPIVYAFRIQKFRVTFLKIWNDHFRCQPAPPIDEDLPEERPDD

Adenosine receptor A2a [2] = target: T2, Adenosine receptor A2a (Homo sapiens, UniProt P29274); assay: Percent inhibition of [3H]ZM-241385 binding to human adenosine 2Aa receptor expressed in CHO cells; (n=3 - 6); format: cell-based; parameters: concentration or dose not given beside the values; conditions: concentration not given here
[3] = target: T3, Adenosine receptor A2b (Homo sapiens) (UniProt P29275); assay: Percent inhibition of human adenosine A2b receptor expressed in CHO cells; format: cell-based; parameters: concentration or dose not given beside the values; conditions: concentration not given here
T3 sequence (whole entry): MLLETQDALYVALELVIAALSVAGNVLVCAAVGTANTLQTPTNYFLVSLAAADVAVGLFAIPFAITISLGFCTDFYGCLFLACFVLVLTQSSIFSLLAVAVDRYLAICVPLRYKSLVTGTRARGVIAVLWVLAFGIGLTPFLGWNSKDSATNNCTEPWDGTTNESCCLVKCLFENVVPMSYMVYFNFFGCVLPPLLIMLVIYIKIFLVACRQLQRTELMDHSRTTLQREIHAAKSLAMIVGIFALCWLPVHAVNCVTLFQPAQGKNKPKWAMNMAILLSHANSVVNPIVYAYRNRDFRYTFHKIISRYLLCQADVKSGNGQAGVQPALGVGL

Adenosine receptor A2b = target: T4, Adenosine receptor A2b (Homo sapiens, UniProt P29275); assay: Inhibition of 100 nM-NECA stimulation of cAMP levels in human adenosine A2b receptor expressing CHO cells; format: cell-based
T4 sequence (P29275 whole entry): T3 sequence (whole entry)
In short: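 CHO cells stably transfected with human A2B receptor, grown in DMEM/F12 with 10% FCS and G418, 37 °C. Cells trypsinised and suspended at 1 × 10⁶ cells/assay in pH 7.4 buffer with 2 IU/ml adenosine deaminase and Ro 20-1724. Preincubated 10 min at 37 °C, then challenged with 100 nM NECA. Stopped with cold 6% TCA. cAMP measured by competitive binding to [³H]cAMP with adrenal binding protein. IC50 from sigmoid nonlinear regression.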

Adenosine receptor A1 = target: T5, Adenosine receptor A1 (Homo sapiens, UniProt P30542); assay: Inhibition of [3H]DPCPX binding to human adenosine A1 receptor expressed in CHO cells; (n=3 - 6); format: cell-based
T5 sequence (P30542 whole entry): T1 sequence (whole entry)
In short: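 Membranes from human A1-transfected CHO cells, pretreated with adenosine deaminase 3 IU/ml for 30 min at 37 °C. 50 µg protein incubated 120 min at 25 °C in 50 mM Tris HCl pH 7.4 with 1 nM [³H]DPCPX and 6–8 concentrations of test ligand. Nonspecific binding defined with 10 µM CHA. Separated by GF/B filtration, counted by scintillation. Ki via Cheng–Prusoff.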

Adenosine receptor A2a [4] = target: T2, Adenosine receptor A2a; assay: Inhibition of [3H]ZM-241385 binding to human adenosine A2a receptor expressed in CHO cells; (n=3 - 6); format: cell-based
In short: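 Membranes from human A2A-transfected CHO cells, pretreated with adenosine deaminase. 50 µg protein incubated 60 min at 4 °C in 50 mM Tris HCl, 10 mM MgCl₂, pH 7.4 with [³H]ZM241385 and 6–8 concentrations of test ligand. Nonspecific binding defined with 1 µM ZM241385. Separated by filtration, counted by scintillation. Ki via Cheng–Prusoff.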

Adenosine receptor A3 [5] = target: T6, Adenosine receptor A3 (Homo sapiens, UniProt P0DMS8); assay: Inhibition of [3H]MRE3008-F20 binding to human adenosine A3 receptor expressed in CHO cells; (n=3 - 6); format: cell-based
T6 sequence (P0DMS8 whole entry): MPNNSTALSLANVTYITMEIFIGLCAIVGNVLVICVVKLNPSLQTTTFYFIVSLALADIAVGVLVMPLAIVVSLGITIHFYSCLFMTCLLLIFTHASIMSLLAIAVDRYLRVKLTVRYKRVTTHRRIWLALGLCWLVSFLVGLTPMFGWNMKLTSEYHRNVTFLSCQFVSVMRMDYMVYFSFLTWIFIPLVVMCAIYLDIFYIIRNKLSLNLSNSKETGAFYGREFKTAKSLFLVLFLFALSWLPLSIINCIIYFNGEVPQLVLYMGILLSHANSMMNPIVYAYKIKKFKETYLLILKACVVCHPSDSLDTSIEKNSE

Adenosine receptor A3 [6] = target: T6, Adenosine receptor A3; assay: Inhibition of cAMP accumulation in human adenosine A3 receptor assay as inhibition of Cl-IB-MECA; format: functional
[7] = target: T1, Adenosine receptor A1 (Homo sapiens); assay: Percentage inhibition of [3H]DPCPX binding to human adenosine A1 receptor expressed in CHO cells; (n=3 - 6); format: cell-based; conditions: concentration not given here

T2 sequence (P29274 whole entry): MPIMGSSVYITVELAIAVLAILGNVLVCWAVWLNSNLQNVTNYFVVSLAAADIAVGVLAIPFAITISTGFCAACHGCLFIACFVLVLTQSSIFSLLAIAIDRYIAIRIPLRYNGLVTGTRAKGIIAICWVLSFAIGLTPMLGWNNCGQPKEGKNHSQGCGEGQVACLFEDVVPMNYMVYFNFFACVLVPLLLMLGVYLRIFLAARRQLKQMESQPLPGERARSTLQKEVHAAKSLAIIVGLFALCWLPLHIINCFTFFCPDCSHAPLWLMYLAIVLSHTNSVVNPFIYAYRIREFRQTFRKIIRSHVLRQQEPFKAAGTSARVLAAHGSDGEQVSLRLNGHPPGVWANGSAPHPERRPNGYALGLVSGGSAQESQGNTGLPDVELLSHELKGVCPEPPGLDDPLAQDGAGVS

Row | SMILES | inhibition [1] [%] | inhibition (Adenosine receptor A2a [2]) [%] | inhibition [3] [%] | IC50 (Adenosine receptor A2b) [nM] | Ki (Adenosine receptor A1) [nM] | Ki (Adenosine receptor A2a [4]) [nM] | Ki (Adenosine receptor A3 [5]) [nM] | Ki (Adenosine receptor A3 [6]) [nM] | inhibition [7] [%]
1 | Cc1ccc(-n2cc3c(O)nc4ccccc4c3n2)cc1 | 3 | 1 | 2 |  |  |  |  |  | 
2 | Oc1nc2ccccc2c2nn(-c3ccccc3Cl)cc12 | 3 | 1 | 8 | > 1000 | > 1000 | > 1000 | 44 |  | 
3 | CCc1ccc(-n2cc3c(O)nc4ccccc4c3n2)cc1 | 12 | 1 | 13 |  |  |  |  |  | 
4 | Oc1nc2ccccc2c2nn(-c3ccc(F)cc3)cc12 | 10 | 10 | 10 | > 1000 | > 1000 | > 1000 | 27 |  | 
5 | CCc1ccc(-n2cc3c(=O)[nH]c4ccccc4c3n2)cc1 |  |  |  | > 1000 | > 1000 | > 1000 | 157 |  | 
6 | Oc1nc2ccccc2c2nn(-c3ccccc3)cc12 |  | 2 | 1 | > 1000 | > 1000 | > 1000 | 27 | 55 | 5
7 | Sc1nc2ccccc2c2nn(-c3ccccc3)cc12 | 14 | 8 | 11 | > 1000 | > 1000 | > 1000 | 220 |  | 
8 | COc1nc2ccccc2c2nn(-c3ccccc3)cc12 | 16 | 5 | 10 | > 1000 | > 1000 | > 1000 | 166 |  | 

The remaining lines, values ahead:

Row | inhibition [1] [%] | inhibition (Adenosine receptor A2a [2]) [%] | inhibition [3] [%] | IC50 (Adenosine receptor A2b) [nM] | Ki (Adenosine receptor A1) [nM] | Ki (Adenosine receptor A2a [4]) [nM] | Ki (Adenosine receptor A3 [5]) [nM] | Ki (Adenosine receptor A3 [6]) [nM] | inhibition [7] [%] | SMILES
9 | 4 | 1 | 1 | > 1000 | > 1000 | > 1000 | 19 |  |  | Oc1nc2ccccc2c2nn(-c3ccc(Cl)cc3)cc12
10 | 1 | 1 | 2 | > 1000 | > 1000 | > 1000 | 16 | 42 |  | COc1ccc(-n2cc3c(O)nc4ccccc4c3n2)cc1
11 | 5 | 3 | 1 | > 1000 | > 1000 | > 1000 | 212 |  |  | c1ccc(-n2cc3cnc4ccccc4c3n2)cc1
12 | 4 | 2 | 1 | > 1000 | > 1000 | > 1000 | 125 |  |  | c1ccc(CNc2nc3ccccc3c3nn(-c4ccccc4)cc23)cc1
13 |  |  |  | > 1000 | > 1000 | > 1000 |  |  |  | Cc1ccc(-n2cc3c(=O)[nH]c4ccccc4c3n2)cc1
